Article PMC3180826 (ACS chemical neuroscience, 2010)
Changes are numbered by the printed parent chain. Blank lines part the entries; values can stand above or below the compound they belong to.

What was measured:
rM1 Y381A = molecular target: T1, rM1 Y381A (Rattus norvegicus, UniProt P08482, Y381A); experiment: Calcium mobilization in rM1 Y381A; type: cell-based; conditions: for potency at M1 Y381A compared with WT M1: M1Y381A CHO cells vs WT M1 CHO cells
T1 sequence (P08482 1-460 Y381A): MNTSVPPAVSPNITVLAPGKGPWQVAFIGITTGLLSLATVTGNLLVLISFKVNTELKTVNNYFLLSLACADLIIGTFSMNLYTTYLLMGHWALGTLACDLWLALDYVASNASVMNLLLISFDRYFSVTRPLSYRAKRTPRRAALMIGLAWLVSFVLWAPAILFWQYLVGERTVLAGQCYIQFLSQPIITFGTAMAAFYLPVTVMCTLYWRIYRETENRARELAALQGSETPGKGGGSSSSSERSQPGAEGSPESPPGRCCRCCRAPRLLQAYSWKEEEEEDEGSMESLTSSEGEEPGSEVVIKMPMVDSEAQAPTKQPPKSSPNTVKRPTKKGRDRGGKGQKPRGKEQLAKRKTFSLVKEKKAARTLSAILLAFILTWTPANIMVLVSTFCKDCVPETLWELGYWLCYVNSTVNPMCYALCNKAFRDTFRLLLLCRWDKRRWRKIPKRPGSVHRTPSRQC

M2 = molecular target: T2, M2 (Homo sapiens, UniProt P08172); experiment: Antagonism of EC80 ACh response, calcium mobilization, M2; type: cell-based; conditions: read-out: M2 antagonism IC50; attenuation of EC80 ACh response
T2 sequence (P08172 1-466): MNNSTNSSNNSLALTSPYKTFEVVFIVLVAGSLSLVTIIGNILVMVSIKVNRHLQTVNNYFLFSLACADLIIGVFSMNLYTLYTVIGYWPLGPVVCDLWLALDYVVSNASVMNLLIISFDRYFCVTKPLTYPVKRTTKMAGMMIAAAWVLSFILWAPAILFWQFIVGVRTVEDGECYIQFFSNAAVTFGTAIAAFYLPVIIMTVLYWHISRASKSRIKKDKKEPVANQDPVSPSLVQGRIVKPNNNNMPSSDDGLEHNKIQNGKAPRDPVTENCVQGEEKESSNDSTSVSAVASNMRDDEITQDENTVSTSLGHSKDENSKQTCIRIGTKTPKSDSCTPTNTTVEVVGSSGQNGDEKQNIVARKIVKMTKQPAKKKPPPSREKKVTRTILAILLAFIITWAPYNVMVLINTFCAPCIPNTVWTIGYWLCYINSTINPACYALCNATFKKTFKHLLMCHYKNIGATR

M5 = molecular target: T3, M5 (Homo sapiens, UniProt P08912); experiment: Antagonism of EC80 ACh response, calcium mobilization, M5; type: cell-based; conditions: read-out: M5 antagonism IC50; attenuation of EC80 ACh response
T3 sequence (P08912 1-532): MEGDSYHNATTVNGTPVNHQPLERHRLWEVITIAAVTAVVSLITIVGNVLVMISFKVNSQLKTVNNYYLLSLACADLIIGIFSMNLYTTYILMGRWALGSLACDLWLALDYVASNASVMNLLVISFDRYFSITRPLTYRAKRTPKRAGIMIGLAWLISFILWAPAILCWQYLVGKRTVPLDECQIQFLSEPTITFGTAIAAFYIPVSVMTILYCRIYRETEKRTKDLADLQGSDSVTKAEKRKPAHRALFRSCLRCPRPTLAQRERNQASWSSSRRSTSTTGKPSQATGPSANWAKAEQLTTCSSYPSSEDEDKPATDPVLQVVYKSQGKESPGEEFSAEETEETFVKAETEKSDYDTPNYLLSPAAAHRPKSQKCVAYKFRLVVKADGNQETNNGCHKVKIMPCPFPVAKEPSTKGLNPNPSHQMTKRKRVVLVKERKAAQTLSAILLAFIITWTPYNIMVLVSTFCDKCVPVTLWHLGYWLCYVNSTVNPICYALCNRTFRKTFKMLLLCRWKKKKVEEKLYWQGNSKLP

rM4 = molecular target: T4, rM4 (Rattus norvegicus, UniProt P08485); experiment: Calcium mobilization assay, agonist mode, M4; type: cell-based; conditions: up to 30 μM
T4 sequence (P08485 1-478): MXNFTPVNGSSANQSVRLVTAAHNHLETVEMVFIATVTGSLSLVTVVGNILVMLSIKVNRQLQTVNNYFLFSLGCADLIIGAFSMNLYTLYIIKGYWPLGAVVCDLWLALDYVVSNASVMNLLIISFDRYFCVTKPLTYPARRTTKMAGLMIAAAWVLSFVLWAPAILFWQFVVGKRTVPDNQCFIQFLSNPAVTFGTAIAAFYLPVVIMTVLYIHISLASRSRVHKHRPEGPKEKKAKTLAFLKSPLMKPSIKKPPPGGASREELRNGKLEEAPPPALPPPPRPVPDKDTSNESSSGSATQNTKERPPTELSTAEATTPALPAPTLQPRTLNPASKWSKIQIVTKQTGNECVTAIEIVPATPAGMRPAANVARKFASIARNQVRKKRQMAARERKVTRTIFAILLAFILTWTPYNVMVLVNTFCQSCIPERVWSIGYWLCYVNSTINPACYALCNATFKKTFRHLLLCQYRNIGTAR
Outline: (§1)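 CHO-K1 cells stably expressing hM2/Gqi5 or rM4/Gqi5 (6 × 10^4 cells/well), or hM3 or hM5 (5 × 10^4 cells/well), were cultured overnight at 37 °C in 5% CO2. Cells were loaded with 2 μM Fluo-4 AM for 1 h at 37 °C in HBSS with 20 mM HEPES and 2.5 mM probenecid, pH 7.4. Eight-point test compound concentration series were added at 19 s of a 130 s read. Calcium flux was read as fluorescence fold over basal.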

hM5 = molecular target: T5, hM5 (Homo sapiens, UniProt P08912); experiment: Calcium mobilization assay, agonist mode, M5; type: cell-based; conditions: up to 30 μM
T5 sequence (P08912 1-532): T3 sequence (P08912 1-532)
Outline: as §1

rM1 receptor = molecular target: T6, rM1 receptor (Rattus norvegicus, UniProt P08482); experiment: Calcium mobilization assay, CHO-K1 cells stably expressing rM1; type: cell-based; conditions: for EC50: read-out: M1 EC50; for M1 potency and efficacy (SAR statement): substitution around the benzyl ring
T6 sequence (P08482 1-460): T1 sequence (P08482 1-460 Y381A) with A381Y

M1 = molecular target: T7, M1 (Rattus norvegicus, UniProt P08482); experiment: HTS confirmation concentration-response in M1-CHO cells; type: cell-based; conditions: for sensitivity to block by atropine: concentration series in the presence of atropine; for EC50: read-out: M1 EC50, from the DPI DMSO stock
T7 sequence (P08482 1-460): T1 sequence (P08482 1-460 Y381A) with A381Y

hM3 = hM3 (Homo sapiens, UniProt P20309); experiment: Calcium mobilization assay, agonist mode, M3; type: cell-based; conditions: up to 30 μM
Sequence of hM3 (P20309 whole entry): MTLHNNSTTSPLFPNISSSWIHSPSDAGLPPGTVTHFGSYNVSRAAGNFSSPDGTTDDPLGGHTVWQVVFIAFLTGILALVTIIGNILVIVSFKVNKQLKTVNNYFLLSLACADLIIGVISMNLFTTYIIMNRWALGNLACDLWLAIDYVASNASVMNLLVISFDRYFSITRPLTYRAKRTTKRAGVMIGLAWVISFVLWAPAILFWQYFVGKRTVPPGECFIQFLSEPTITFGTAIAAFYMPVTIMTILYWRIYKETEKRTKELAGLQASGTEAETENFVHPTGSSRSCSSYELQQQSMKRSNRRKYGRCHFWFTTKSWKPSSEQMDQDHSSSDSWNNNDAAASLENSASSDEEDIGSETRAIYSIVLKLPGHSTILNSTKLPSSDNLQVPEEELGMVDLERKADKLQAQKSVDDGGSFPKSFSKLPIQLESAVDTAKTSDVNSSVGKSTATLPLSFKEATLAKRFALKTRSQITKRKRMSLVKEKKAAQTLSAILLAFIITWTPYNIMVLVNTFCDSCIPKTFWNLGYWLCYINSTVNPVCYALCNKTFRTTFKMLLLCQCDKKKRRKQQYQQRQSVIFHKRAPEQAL
Outline: as §1

hM2 = molecular target: T8, hM2 (Homo sapiens, UniProt P08172); experiment: Calcium mobilization assay, agonist mode, M2; type: cell-based; conditions: up to 30 μM
T8 sequence (P08172 1-466): T2 sequence (P08172 1-466)
Outline: as §1

[1] = Plasma-brain exposure profile PK study; type: in vivo; conditions: rat
Outline: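 Test compound was dissolved in sterile water at 5 mg/mL and dosed at 10 mg/kg ip in male Sprague–Dawley rats (225–250 g). Plasma and brain were collected at 0.5, 1, 2, 4 and 8 h, with three rats per time point. Brains were homogenized 1:3 in PBS, and samples were extracted by acetonitrile/0.1% formic acid precipitation with internal standard. Quantification was by LC-MS/MS SRM (10–2000 ng/mL calibration), with noncompartmental analysis.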

Aqueous solubility = type: physicochemical; conditions: water
[2] = tested on: scopolamine-induced deficits in contextual fear conditioning; experiment: Contextual fear conditioning, scopolamine-induced deficit; type: in vivo; conditions: rat; for effect on acquisition of contextual fear conditioning response: 0.2 mg/kg s.c., 15 minutes prior to training, 0.2 mg/kg
Outline: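 Male Sprague–Dawley rats (380–420 g) were habituated to vehicle injections for 2 days. Test compound (1–10 mg/kg ip) was given 30 min before training, and scopolamine (0.2 mg/kg sc) or vehicle 15 min before. Training used two 1 s, 0.5 mA footshocks 2.5 min apart, with a vanilla odour cue. At 24 h, video-scored freezing over 7 min was expressed as percent. Groups had 3–4 rats; one-way ANOVA with Dunnett's test against vehicle/scopolamine.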

[3] = rM1 CHO-K1, calcium mobilization

Structure (SMILES): Clc1ccc2c(c1)N=C(N1CCNCC1)c1ccccc1N2 [NDMC, N-desmethylclozapine, reference compound]
potency at M1 Y381A compared with WT M1 (rM1 Y381A): potency similar to that observed in cells expressing WT M1

Structure (SMILES): Cc1ccccc1CN1CCC(N2CCC(n3c(=O)[nH]c4ccccc43)CC2)CC1 [TBPB]
IC50 (M2): 1100 nM
IC50 (M5): 10100 nM

agonist activity at M4 (rM4): no alteration was detected in baseline
agonist activity at M5 (hM5): no alteration was detected in baseline
EC50 (rM1 receptor; [3]): 1740 nM
selectivity for M1 vs. M4 (M1; M1-CHO vs M4/Gqi5 CHO cells): > 50 fold
sensitivity to block by atropine (M1): sensitive to block by atropine
EC50 (M1): ~1000 nM
agonist activity at M3 (hM3): no alteration was detected in baseline
agonist activity at M2 (hM2): no alteration was detected in baseline
rM1 Y381A AChmax (maximal efficacy) (rM1 Y381A; rM1 Y381A cells): 44.69 % max
EC50 (rM1 Y381A; read-out: rM1 Y381A EC50, rM1 Y381A cells): 1230 nM
Structure (SMILES): CCOC(=O)N1CCC(NCCNC(=O)c2cccs2)CC1 [VU0177548]

agonist activity at M4 (rM4): no alteration was detected in baseline
agonist activity at M5 (hM5): no alteration was detected in baseline
EC50 (rM1 receptor; [3]): 804 nM
sensitivity to block by atropine (M1): sensitive to block by atropine
EC50 (M1): ~1000 nM
agonist activity at M3 (hM3): no alteration was detected in baseline
agonist activity at M2 (hM2): no alteration was detected in baseline
rM1 Y381A AChmax (maximal efficacy) (rM1 Y381A; rM1 Y381A cells): 45.80 % max
Structure (SMILES): CCOC(=O)N1CCC(NCCNC(=O)c2ccccc2Cl)CC1 [VU0207811]

agonist activity at M4 (rM4): no activity
Kp ([1]; male, Sprague-Dawley, brain and plasma, ip, 10 mg/kg): 1.46
brain level ([1]; 10 mg/kg i.p., brain): 4338.90 ± 1071.20 ng/mL
plasma level ([1]; 10 mg/kg i.p., plasma): 1053.49 ± 276.03 ng/mL
central penetrance ([1]; i.p. administration): centrally-penetrant
agonist activity at M5 (hM5): no activity
solubility (Aqueous solubility): > 25 mg/mL
ACh Max efficacy (rM1 receptor; [3]): 80.52 % ACh Max
agonist activity at M3 (hM3): no activity
agonist activity at M2 (hM2): no activity
Structure (SMILES): CCOC(=O)N1CCC(NCCNC(=O)c2ccccc2C)CC1 [VU0357017, ethyl 4-(2-(2-methylbenzamido)ethylamino)piperidine-1-carboxylate]
reversal of scopolamine-induced deficits in contextual fear conditioning ([2]; 10 mg/kg i.p., scopolamine 0.2 mg/kg s.c., p < 0.05): significant reversal
potency at M1 Y381A compared with WT M1 (rM1 Y381A): potencies similar to those observed in WT M1 CHO cells

Structure (SMILES): CCOC(=O)N1CCC(NCCNC(=O)c2ccc(F)cc2)CC1.O=C(O)C(F)(F)F [VU0359993]
M1 potency and efficacy (SAR statement) (rM1 receptor): retaining substantial potency and efficacy

Structure (SMILES): CCOC(=O)N1CCC(NCCNC(=O)c2cccc(F)c2)CC1.O=C(O)C(F)(F)F [VU0359995]
M1 potency and efficacy (SAR statement) (rM1 receptor): retaining substantial potency and efficacy

Structure (SMILES): CCOC(=O)N1CCC(NCCNC(=O)c2cccc(OC)c2)CC1.O=C(O)C(F)(F)F [VU0360014]
M1 potency and efficacy (SAR statement) (rM1 receptor): retaining substantial potency and efficacy

Structure (SMILES): CN1[C@@H]2C[C@@H](OC(=O)[C@H](CO)c3ccccc3)C[C@H]1[C@@H]1O[C@@H]12 [scopolamine]
effect on acquisition of contextual fear conditioning response [2]: significant disruption
effect on acquisition of contextual fear conditioning response ([2]; listed as Scopolamine): robust disruption
